Reference: ChEMBL document CHEMBL1134460, “Terminally alkylated polyamine analogues as chemotherapeutic agents” (J Med Chem, 2001)

Legend:
[1] = target: T1, S-adenosylmethionine decarboxylase proenzyme (Rattus norvegicus, UniProt P17708); test: Inhibition of rat liver form of S-adenosyl-methionine decarboxylase enzyme
T1 sequence (P17708 whole entry): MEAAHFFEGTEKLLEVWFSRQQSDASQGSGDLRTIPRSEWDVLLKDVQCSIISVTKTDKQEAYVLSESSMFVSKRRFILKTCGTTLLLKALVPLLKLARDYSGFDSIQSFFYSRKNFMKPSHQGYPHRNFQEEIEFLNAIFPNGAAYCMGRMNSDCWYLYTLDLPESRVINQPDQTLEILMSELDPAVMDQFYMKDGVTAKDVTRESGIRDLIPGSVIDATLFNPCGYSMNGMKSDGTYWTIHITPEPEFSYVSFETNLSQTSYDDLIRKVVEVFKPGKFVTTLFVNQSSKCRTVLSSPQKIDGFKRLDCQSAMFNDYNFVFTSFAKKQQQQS

Trypanosoma brucei [2] = test: in vivo inhibition of trypanosomal brucei growth was determined; type: functional, organism-based
NCI-H157 [3] = test: Effect of exposure of H157 non-SCLC (<10 uM) for 96-h, and accumulation of compound was determined; type: functional, Homo sapiens
NCI-H157 [4] = test: Spermidine level in NCI H157 non-SCLC tumor cells following 24-h treatment with 10 uM of compound( Values in parentheses are control values); type: functional, Homo sapiens
Outline: (§1)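 NCI H157 non-SCLC cells were exposed to 10 μM analogue alongside untreated controls. Cellular polyamines and analogue were quantified. SSAT activity was assayed in the cells and reported as pmol product/mg protein/min.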

[5] = Half-life period as determined by N-deethylation and stepwise removal of aminopropyl equivalents; type: ADME
NCI-H157 [6] = test: CHENSpm level in NCI H157 non-SCLC tumor cells following 24-h treatment with 10 uM of compound( Values in parentheses are control values); type: functional, Homo sapiens; outline: as §1
[7] = target: T2, Diamine acetyltransferase 1 (Homo sapiens, UniProt P21673); test: Effect of 10 uM on spermine/spermidine-N-acetyltransferase (SSAT) induction in non-SCLC cells; type: cell-based
Outline: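 NCI H157 non-small-cell lung tumor cells were exposed to 10 μM analogue. SSAT activity was assayed and expressed as pmol product/mg protein/min, then as fold increase over untreated control cells.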

[8] = target: S-adenosylmethionine decarboxylase (Homo sapiens) (UniProt P17707); test: Inhibition of Inhibition of human form of S-adenosyl-methionine decarboxylase enzyme (AdoMet-DC); design: concentration or dose not given beside the values; conditions: concentration not given here
[9] = target: T3, Ornithine decarboxylase (Homo sapiens) (UniProt P11926); test: Inhibition of ornithine decarboxylase (ODC); design: concentration or dose not given beside the values; conditions: concentration not given here
T3 sequence (whole entry): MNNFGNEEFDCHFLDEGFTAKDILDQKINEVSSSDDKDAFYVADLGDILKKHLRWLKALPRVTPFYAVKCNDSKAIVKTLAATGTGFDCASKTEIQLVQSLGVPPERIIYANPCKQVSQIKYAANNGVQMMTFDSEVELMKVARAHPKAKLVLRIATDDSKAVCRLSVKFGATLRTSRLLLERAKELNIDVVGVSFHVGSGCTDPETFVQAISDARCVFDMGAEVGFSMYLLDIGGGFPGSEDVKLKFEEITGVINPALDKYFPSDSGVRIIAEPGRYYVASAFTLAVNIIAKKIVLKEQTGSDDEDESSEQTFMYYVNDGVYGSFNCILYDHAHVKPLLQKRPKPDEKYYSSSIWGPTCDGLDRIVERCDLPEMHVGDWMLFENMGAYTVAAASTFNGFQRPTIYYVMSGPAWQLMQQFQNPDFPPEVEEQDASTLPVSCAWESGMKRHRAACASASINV

NCI-H157 [10] = test: Spermine/Spermidine-N1-acetyltransferase activity in NCI H157 non-SCLC tumor cells following 24-h treatment with 10 uM of compound.( Values in parentheses are control values); type: functional, Homo sapiens; outline: as §1
NCI-H157 [11] = test: BENSpm level in NCI H157 non-SCLC tumor cells following 24-h treatment with 10 uM of compound( Values in parentheses are control values); type: functional, Homo sapiens; outline: as §1
NCI-H157 [12] = test: Putrescine level in NCI H157 non-SCLC tumor cells following 24-h treatment with 10 uM of compound( Values in parentheses are control values); type: functional, Homo sapiens; outline: as §1
NCI-H157 [13] = test: Effect of exposure of H157 non-SCLC to compound (<10 uM) for 96-h, on natural polyamines and accumulation of the compound; Decrease; type: functional, cell-based; conditions: Homo sapiens
Outline: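 H157 non-SCLC cells were treated with 10 μM analogue. Cellular putrescine, spermidine and spermine, plus the intracellular analogue, were quantified and compared with untreated control cells.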

NCI-H157 [14] = test: Spermine level in NCI H157 non-SCLC tumor cells following 24-h treatment with 10 uM of compound( Values in parentheses are control values); type: functional, Homo sapiens; outline: as §1
NCI-H157 [15] = test: In vitro activity against H157 non-small-cell lung tumor line (non-SCLC) cultures.; type: functional, cell-based; conditions: Homo sapiens
NCI-H157 [16] = test: BENSpm level in NCI H157 non-SCLC tumor cells following 24-h treatment with 10 uM of compound; type: functional, Homo sapiens; outline: as §1
NCH82 [17] = test: In vitro activity against H82 small-cell lung tumor line (SCLC) cultures.; type: functional, cell-based; conditions: Homo sapiens
[18] = Compound was evaluated for cytotoxic activity against PC-3, DU145 and LNCaP cell lines; type: functional, Homo sapiens
Outline: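 PC-3, DU145 and LNCaP prostate cancer cells were exposed to analogues over 0.1–30 μM for 120 h. Dose–response curves of growth were recorded.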

NCI-H157 [19] = test: Spermine/Spermidine-N1-acetyltransferase activity in NCI H157 non-SCLC tumor cells following 24-h treatment with 10 uM of compound; type: functional, Homo sapiens; outline: as §1
NCI-H157 [20] = test: Spermidine level in NCI H157 non-SCLC tumor cells following 24-h treatment with 10 uM of compound; type: functional, Homo sapiens; outline: as §1
NCI-H157 [21] = test: CHENSpm level in NCI H157 non-SCLC tumor cells following 24-h treatment with 10 uM of compound; type: functional, Homo sapiens; outline: as §1
NCI-H157 [22] = test: Putrescine level in NCI H157 non-SCLC tumor cells following 24-h treatment with 10 uM of compound; type: functional, Homo sapiens; outline: as §1
NCI-H157 [23] = test: Spermine level in NCI H157 non-SCLC tumor cells following 24-h treatment with 10 uM of compound; type: functional, Homo sapiens; outline: as §1
NCH82 [24] = test: Effect of 10 uM of compound on NCI H82 cell lines was assessed from the amount of spermine (values in parentheses are those in the absence of compound); type: functional, Homo sapiens
NCI-H157 [25] = test: Effect of 10 uM of compound on NCI H157 cell lines was assessed from the amount of SSAT (values in parentheses are those in the absence of compound); type: functional, Homo sapiens
Outline: (§2)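 Cells were exposed to 10 μM analogue, with untreated controls. SSAT was expressed as nmol product formed/mg protein in 24 h. The detection limit was 0.05 nmol/mg protein.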

NCH82 [26] = test: Effect of 10 uM of compound on NCI H82 cell lines was assessed from the amount of spermidine (values in parentheses are those in the absence of compound); type: functional, Homo sapiens
NCH82 [27] = test: Effect of 10 uM of compound on NCI H82 cell lines was assessed from the amount of SSAT (values in parentheses are those in the absence of compound); type: functional, Homo sapiens; outline: as §2
Trypanosoma brucei [28] = test: In vitro growth Inhibitory activity against K243 As-10-3 Strain of Trypanosoma brucei; type: functional, organism-based
Outline: (§3)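 In vitro growth inhibition was run against T. b. brucei LAB EATRO 110 and T. b. rhodesiense KETRI 243, KETRI 243 As-10-3 and KETRI 269. […] ">100" means no appreciable inhibition up to the highest concentration tested.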

Trypanosoma brucei [29] = test: In vitro growth Inhibitory activity against K269 Strain of Trypanosoma brucei.; type: functional, organism-based; outline: as §3
Trypanosoma brucei [30] = test: In vitro growth Inhibitory activity against K243 Strain of Trypanosoma brucei.; type: functional, organism-based; outline: as §3
Trypanosoma brucei [31] = test: In vitro growth Inhibitory activity against LAB 110 Strain of Trypanosoma brucei; type: functional, organism-based; outline: as §3
MCF7 = test: Growth inhibition of MCF-7 breast cancer cell line; type: functional, cell-based; conditions: Homo sapiens
ZR-75-1 = test: Growth inhibition of ZR-75-1 breast cancer cell line; type: functional, cell-based; conditions: Homo sapiens
[32] = Growth inhibition of […] breast cancer cell line; type: functional, cell-based; conditions: Homo sapiens, MDA-MB-468
T47D = test: Growth inhibition of T47D breast cancer cell line; type: functional, cell-based; conditions: Homo sapiens
Hs-578T = test: Growth inhibition of Hs 578.T breast cancer cell line; type: functional, cell-based; conditions: Homo sapiens
MDA-MB-231 = test: Growth inhibition of MDA-MB-231 breast cancer cell line; type: functional, cell-based; conditions: Homo sapiens
[33] = target: T2, Diamine acetyltransferase 1; test: Inhibitory activity of compound against SSAT extracted from superinduced H157 cells; type: cell-free
Outline: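 SSAT came from crude extracts of superinduced H157 cells and was assayed at saturating spermidine.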

NCI-H157 [34] = test: Activity against H157 non-SCLC cells in culture; type: functional, cell-based; conditions: Homo sapiens
Cricetinae gen. sp. = test: […] activity was determined against Leishmania donovani in hamsters; type: functional, Cricetulus griseus
Mus musculus = organism: Mus musculus; test: […] activity was determined against Leishmania donovani in mice (Mus musculus); type: functional
NCI-H157 [35] = test: Antitumor activity was determined against H157 cell line; type: functional, cell-based; conditions: Homo sapiens

T2 sequence (P21673 whole entry): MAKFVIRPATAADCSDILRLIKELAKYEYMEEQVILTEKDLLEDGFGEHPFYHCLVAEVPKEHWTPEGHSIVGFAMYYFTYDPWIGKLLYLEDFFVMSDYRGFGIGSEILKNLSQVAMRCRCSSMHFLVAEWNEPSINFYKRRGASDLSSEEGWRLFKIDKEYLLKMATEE

NC/C=C\NC[C@@H]1O[C@H](n2cnc3c(N)ncnc32)[C@@H](O)[C@H]1O
Ki [1]: 560 nM

C[S+](C[C@@H]1O[C@H](n2cnc3c(N)ncnc32)[C@@H](O)[C@H]1O)C1C=CC(N)C1 (stereo not given in full)
IC50 (Trypanosoma brucei [2]): 5200 nM

CCNCCCNCCCNCCCNCC [BIS(ETHYL)NORSPERMINE]
Amount (NCI-H157 [3]): >20 nM (mg of protein)-1
Polyamine level (NCI-H157 [4]): 0
half-life [5]: 1.22 h
Polyamine level (NCI-H157 [6]): 0
Induction [7]: > 500
inhibition [8]: > 50%
inhibition [9]: > 50%
Activity (NCI-H157 [10]): 148141 (pM of product) min-1 (mg of protein)-1
Polyamine level (NCI-H157 [11]): 36.07
Polyamine level (NCI-H157 [12]): 0
Effect on polyamine pools (NCI-H157 [13]): Decrease
Polyamine level (NCI-H157 [14]): 0.51

CCNCCCNCCCNCCCNCC1CCCCCC1
Amount (NCI-H157 [3]): >20 nM (mg of protein)-1
IC50 (NCI-H157 [15]): 400 nM
Polyamine level (NCI-H157 [16]): 0
IC50 (NCH82 [17]): 700 nM
CC [18]: 30 µM
Induction [7]: 0
Activity (NCI-H157 [19]): 781 (pM of product) min-1 (mg of protein)-1
Polyamine level (NCI-H157 [20]): 6.44
inhibition [8]: < 50%
inhibition [9]: < 50%
Polyamine level (NCI-H157 [21]): 14.66
Polyamine level (NCI-H157 [22]): 4.28
Effect on polyamine pools (NCI-H157 [13]): Decrease
Polyamine level (NCI-H157 [23]): 15.97

CCNCCCNCCCCNCCCNCC [BIS(ETHYL)SPERMINE]
Amount (NCI-H157 [3]): >20 nM (mg of protein)-1
Polyamine (NCH82 [24]): 10.06 nM (mg of protein)-1
Induction [7]: > 500
inhibition [8]: > 50%
Polyamine (NCI-H157 [25]): 6511 nM (mg of protein)-1
inhibition [9]: > 50%
Polyamine (NCH82 [26]): 3.07 nM (mg of protein)-1
Polyamine (NCH82 [27]): 60 nM (mg of protein)-1
Effect on polyamine pools (NCI-H157 [13]): Decrease

COc1cccc(CNCCCNCCCCCCCNCCCNCc2cccc(OC)c2)c1
IC50 (Trypanosoma brucei [28]): 5500 nM
IC50 (Trypanosoma brucei [29]): 16500 nM
IC50 (Trypanosoma brucei [30]): 18500 nM
IC50 (Trypanosoma brucei [31]): 22000 nM

CCNCCCNCCCNCCCNCC1CC1
IC50 (MCF7): 1100 nM
Amount (NCI-H157 [3]): >20 nM (mg of protein)-1
IC50 (NCI-H157 [15]): 700 nM
IC50 (ZR-75-1): 1100 nM
IC50 (NCH82 [17]): 5200 nM
Induction [7]: > 500
IC50 [32]: 600 nM
IC50 (T47D): 400 nM
IC50 (Hs-578T): 200 nM
inhibition [9]: > 50%
IC50 (MDA-MB-231): 1300 nM
IC50 [33]: 100000 nM
Effect on polyamine pools (NCI-H157 [13]): Decrease
IC50 (NCI-H157 [34]): 800 nM

c1ccc(CNCCCNCCCCCCCNCCCNCc2ccccc2)cc1
IC50 (NCI-H157 [15]): 500 nM
IC50 (NCH82 [17]): 1700 nM
ED50 (Cricetinae gen. sp.): 1 mg/kg
ED50 (Mus musculus): 2.5 mg/kg
IC50 (NCI-H157 [35]): 500 nM
